Beta apoptosis – beta cell apoptosis inhibition. protection from apoptosis, % (concentration not given with the values). 0.8% of 300,000 active. INS-1E cytokine-induced death, ATP luminescence, 48 h; percent of positive-control rescue, neutral wells zero. AID 435005;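 active = Every replicate reaches about 75%, or at least half do and their mean reaches it too, limit read from the data; inconclusive = At least half of replicates reach the limit but their mean does not; inactive = Under half of replicates reach the limit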;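 note: 0% = cytokine-treated negative control wells and 100% = positive control rescue; higher means more ATP so stronger rescue from cytokine killing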
Calb FLC – C. albicans growth modulation with fluconazole; C. albicans CaCi-2 (fluconazole-resistant clinical isolate) + fluconazole, Alamar Blue growth, 48 h; growth inhibition, % (concentration not given with the values); 0.57% of 300,000 active; AID 1979;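 active = growth inhibition above about 58% in most replicates, limit read from the data, passing the limit was not always enough; inconclusive = exactly half the replicates above a set limit; inactive = most replicates below a set limit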;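 note: all wells also contain fluconazole at 8 µg/ml as a sub-toxic cotreatment; 0% = median of DMSO wells and 100% = median of geldanamycin control wells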
T cruzi inh – T. cruzi replication inhibition. T. cruzi beta-gal in NIH3T3, luminescence, 90 h. inhibition, % (test concentration not listed). 1.4% of 300,000 active. AID 1885;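 active = mean inhibition across valid replicates above about 55%, limit read from the data; inconclusive = mean below that limit but half or more replicates reach it; inactive = mean below it, under half of replicates reach it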;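 note: signal also drops with host cell toxicity which is not excluded here; 0% = plate median of DMSO wells and 100% = zero luminescence signal; higher percent means less beta-gal luminescence so fewer parasites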
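Assay system: NIH/3T3 host cells with β-galactosidase reporter T. cruzi; input: 5,000 host fibroblasts per well; compound: single 50 nL compound addition per well in DMSO; timing: ≥90 h infection period, 3 h prior cell attachment; measured by: GalScreen β-gal luminescence, detergent lysis, 60 min; evaluation: percent inhibition of parasite-derived β-gal signal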
CSC inhib – cancer stem cell inhibition; AID 2717; 1.1% of 300,000 active; inhibition, % at 7.5 µM; cancer stem cell-like cells viability, luminescence; in the data active = inhibition above about 75%; inconclusive = no clear call, values can overlap the other calls; tested in HMLE shEcad cells
SKKanGAS inh – inhibitors of SKKanGAS S. pyogenes growth in kanamycin (SK-promoter or general growth effect); BacTiter-Glo, 6 h; inhibition, % at 7.5 µM; 1.3% of 300,000 active;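 active = mean replicate score, as percent of positive control median, at least 50; inconclusive = mean below 50 but one replicate at or above 50; inactive = mean and every replicate below 50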;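 note: strain carries kanamycin resistance gene driven by streptokinase promoter and grows in 40 µg/ml kanamycin; loss of luminescence reflects streptokinase promoter inhibition or plain growth inhibition; 0% = median of DMSO wells and 100% = positive control at its reference dose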
Mdm2 MdmX PPI – disrupts the human Mdm2-MdmX interaction; AID 485346; 3% of 330,000 active; O15151+Q00987; inhibition, % at 8 µM; SaOS-2 split-luciferase Mdm2/MdmX complementation, luminescence;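 active = inhibition of at least 50% at 8 µM in the primary screen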
Target sequence (O15151 whole entry, looked up): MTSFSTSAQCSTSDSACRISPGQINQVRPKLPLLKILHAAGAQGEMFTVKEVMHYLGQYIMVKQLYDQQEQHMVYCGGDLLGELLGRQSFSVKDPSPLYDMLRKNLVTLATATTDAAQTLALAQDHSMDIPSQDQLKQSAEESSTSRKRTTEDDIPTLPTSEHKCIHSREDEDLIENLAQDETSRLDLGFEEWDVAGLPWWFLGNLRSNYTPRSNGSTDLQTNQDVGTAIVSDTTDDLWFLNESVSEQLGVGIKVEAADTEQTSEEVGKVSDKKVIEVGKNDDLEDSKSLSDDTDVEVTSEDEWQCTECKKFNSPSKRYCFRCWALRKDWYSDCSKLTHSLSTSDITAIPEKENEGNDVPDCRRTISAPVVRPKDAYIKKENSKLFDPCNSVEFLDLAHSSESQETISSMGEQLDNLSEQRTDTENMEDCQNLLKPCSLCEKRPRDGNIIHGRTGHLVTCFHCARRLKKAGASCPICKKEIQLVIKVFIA
Target sequence (Q00987 whole entry, looked up): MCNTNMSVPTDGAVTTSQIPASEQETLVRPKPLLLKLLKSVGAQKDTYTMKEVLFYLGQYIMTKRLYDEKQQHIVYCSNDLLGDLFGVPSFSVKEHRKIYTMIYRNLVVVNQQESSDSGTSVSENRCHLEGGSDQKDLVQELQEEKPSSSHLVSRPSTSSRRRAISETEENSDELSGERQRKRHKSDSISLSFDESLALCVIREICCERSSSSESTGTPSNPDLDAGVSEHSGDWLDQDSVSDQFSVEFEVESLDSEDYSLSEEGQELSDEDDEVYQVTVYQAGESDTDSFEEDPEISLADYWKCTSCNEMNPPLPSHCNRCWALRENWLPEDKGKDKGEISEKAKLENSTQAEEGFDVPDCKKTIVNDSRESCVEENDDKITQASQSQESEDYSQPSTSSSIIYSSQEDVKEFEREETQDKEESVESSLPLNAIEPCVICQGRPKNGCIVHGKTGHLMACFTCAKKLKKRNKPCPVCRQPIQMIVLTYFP
Mdm2 MdmX conf – human Mdm2/MdmX binding inhibition, confirmed; shares compounds with Mdm2 MdmX PPI; luminescent assay; inhibition, % at 8 µM; 55% of 10,000 active; in the data active = inhibition above about 40%
FLuc counter – counter-screen for Mdm2/MdmX inhibitors: full-length luciferase; shares compounds with Mdm2 MdmX PPI; SaOS-2 full-length luciferase counterscreen, luminescence; inhibition, % at 8 µM; 77% of 6,200 active; AID 504607;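 active = mean inhibition at 8 µM reaching about 37%, which flags the compound as non-specific, limit read from the data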;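 note: p53-null SaOS-2 cells with luciferase driven by a doxycycline-inducible promoter; compound on cells about two nights before reading with doxycycline added after day one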
The depositor's hits bear a star. This is a sample that favours compounds with a hit; in the whole collection about 5.7% have one here.

Results for CC(C)=CCC/C(C)=C/CNC(=O)C[C@H]1C[C@H](C(=O)N2CCOCC2)[C@@]2(CCC3CCCC3)c3[nH]c4cc(CCC(=O)N(C)C)ccc4c3CCN2C1=O ?
Mdm2 MdmX PPI: 77*; Mdm2 MdmX conf: 21

How did O=C(CCCN1C(=O)/C(=C/c2ccccc2Cl)SC1=S)NNC(=O)c1ccccc1Cl do in these assays?
Beta apoptosis: 3; Calb FLC: 3; T cruzi inh: -26; CSC inhib: 29; SKKanGAS inh: 14; Mdm2 MdmX PPI: 56*; Mdm2 MdmX conf: 29

How did Cc1cc(NC(c2ccc(Cl)cc2)c2ccc3cccnc3c2O)no1 (configuration not stated) do in these assays?
Calb FLC: 101*; T cruzi inh: 37; CSC inhib: 101*; SKKanGAS inh: 101*; Mdm2 MdmX PPI: 63*; Mdm2 MdmX conf: 82*; FLuc counter: 27

Results for O=C1c2cc(F)ccc2-n2c1nc1ccccc1c2=O ?
Beta apoptosis: 62; Calb FLC: -33; T cruzi inh: 52; CSC inhib: 39; SKKanGAS inh: 39; Mdm2 MdmX PPI: 63*; Mdm2 MdmX conf: 34; FLuc counter: 23

How did COc1ccc(S(=O)(=O)N2CCN(CC(=O)Nc3c(C)n[nH]c3C)CC2)cc1OC do in these assays?
Beta apoptosis: 1; CSC inhib: 5; Mdm2 MdmX PPI: -3

How did Cc1c(CN2CCC(CO)(CCOc3ccccc3)CC2)[nH]c2c(Cl)cccc12 do in these assays?
Beta apoptosis: 12; Calb FLC: 2; T cruzi inh: 53; CSC inhib: 48; SKKanGAS inh: 4; Mdm2 MdmX PPI: 87*; Mdm2 MdmX conf: 54*; FLuc counter: 64*

What do the screens show for `O=C(NCc1nnnn1-c1ccc(F)c(F)c1)c1ccc(S(=O)(=O)N2CCOCC2)cc1`?
Beta apoptosis: 3; Calb FLC: -3; T cruzi inh: 0; CSC inhib: 9; SKKanGAS inh: -8; Mdm2 MdmX PPI: 0

How did COc1cccc(/C=C2\SC(=S)N(CCC(=O)Nc3ccc(O)cc3)C2=O)c1 do in these assays?
Calb FLC: -8; T cruzi inh: 12; CSC inhib: 15; SKKanGAS inh: 1; Mdm2 MdmX PPI: 21

Results for Cc1ccc(-c2cc([C@H]3[C@H]4C=CC[C@@H](C)[C@@H]4C(=O)N3Cc3ccccc3)ccc2F)cc1 ?
Beta apoptosis: -3; Calb FLC: -13; T cruzi inh: 51; CSC inhib: 59; SKKanGAS inh: 36; Mdm2 MdmX PPI: 1

Results for CCOC(=O)[C@@H]1[C@H]2COc3ccccc3[C@H]2N2C(=O)N(c3ccccc3)C(=O)[C@]12C ?
Beta apoptosis: -10; Calb FLC: 0; T cruzi inh: 10; CSC inhib: -11; SKKanGAS inh: 5; Mdm2 MdmX PPI: 2

How did O=C(CCl)c1cc2c3c(c1)CC(=O)N3CCC2 do in these assays?
Calb FLC: 1; T cruzi inh: -8; CSC inhib: -5; SKKanGAS inh: 3; Mdm2 MdmX PPI: 77*; Mdm2 MdmX conf: 56*; FLuc counter: 12

Results for CC1(C)CC(NC(=O)c2ccc(Cl)c(S(=O)(=O)N(Cc3ccccc3)c3ccccc3)c2)CC(C)(C)N1 ?
Calb FLC: 48; T cruzi inh: 39; CSC inhib: -4; SKKanGAS inh: 0; Mdm2 MdmX PPI: 99*; Mdm2 MdmX conf: 93*; FLuc counter: 48*

Results for Cc1ccc([N+](=O)[O-])cc1NC(=S)NC(=O)c1cccs1 ?
Beta apoptosis: 1; Calb FLC: -5; T cruzi inh: -9; CSC inhib: -2; SKKanGAS inh: -3; Mdm2 MdmX PPI: 62*; Mdm2 MdmX conf: 18

Results for Cc1ccc(C(=O)c2cc([N+](=O)[O-])ccc2N2CCOCC2)c(C)c1 ?
Beta apoptosis: 24; Calb FLC: -3; T cruzi inh: 29; CSC inhib: 57; SKKanGAS inh: 4; Mdm2 MdmX PPI: 67*; Mdm2 MdmX conf: 58*; FLuc counter: 97*

Results for C/C(=N\NC(=O)CNC(=O)C(c1ccccc1)c1ccccc1)c1ccc(C(C)(C)C)cc1 ?
Beta apoptosis: 6; Calb FLC: -3; T cruzi inh: 6; CSC inhib: 4; SKKanGAS inh: 3; Mdm2 MdmX PPI: 55*; Mdm2 MdmX conf: 14

What do the screens show for `CC(OC(=O)Cn1[nH]c(=O)c2ccccc2c1=O)C(=O)Nc1cccc(Cl)c1` (configuration not stated)?
Beta apoptosis: 2; Calb FLC: 18; T cruzi inh: -9; CSC inhib: 0; SKKanGAS inh: 18; Mdm2 MdmX PPI: -14

What do the screens show for `COC(=O)[C@@H]1CC[C@H](C)[C@@H](c2ccc(C)cc2)N1C(=O)c1ccc(/C=N/O[C@@H](C)CN2CCCCc3nc(C)c(C)cc32)cc1`?
Beta apoptosis: 16; Calb FLC: 4; T cruzi inh: 41; CSC inhib: 90*; SKKanGAS inh: 17; Mdm2 MdmX PPI: 89*; Mdm2 MdmX conf: 25

Results for Nc1cc(C(=O)OCC(=O)Nc2cccc(S(=O)(=O)N3CCOCC3)c2)ccc1Cl ?
Beta apoptosis: 0; CSC inhib: -1; Mdm2 MdmX PPI: 7

What do the screens show for `CSc1nc(NCC(C)O)c2c3c(sc2n1)CN(C)CC3` (configuration not stated)?
Beta apoptosis: -6; Calb FLC: -1; T cruzi inh: 10; CSC inhib: -8; SKKanGAS inh: 3; Mdm2 MdmX PPI: -4

Results for COC(=O)CSc1nnc(NC(=O)/C=C\c2ccc3c(c2)OCO3)s1 ?
Beta apoptosis: -5; Calb FLC: 17; T cruzi inh: -9; CSC inhib: 27; SKKanGAS inh: 0; Mdm2 MdmX PPI: 12

What do the screens show for `COc1ccc(C)cc1NC(=O)CSc1nc(=O)n(CCCN2CCOCC2)c2c1CCCC2`?
Calb FLC: -1; T cruzi inh: 0; CSC inhib: 6; SKKanGAS inh: -10; Mdm2 MdmX PPI: 15

What do the screens show for `CCOc1ccc(NC(=O)CN(C)C(=O)c2ccc(NC3CC3)c([N+](=O)[O-])c2)cc1OCC`?
Beta apoptosis: -5; T cruzi inh: 6; CSC inhib: -4; SKKanGAS inh: -14; Mdm2 MdmX PPI: 0

What do the screens show for `COCCN1Cc2cccc(C(=O)Nc3cccc(-c4nc5ccccc5[nH]4)c3)c2C1=O`?
Beta apoptosis: 39; Calb FLC: 12; T cruzi inh: 35; CSC inhib: 55; SKKanGAS inh: 45; Mdm2 MdmX PPI: 55*; Mdm2 MdmX conf: 51*; FLuc counter: 90*

What do the screens show for `Cc1cccc(-n2cc(-c3ccccc3)c3c(N4CCOCC4)ncnc32)c1`?
Beta apoptosis: 17; Calb FLC: -6; T cruzi inh: 29; CSC inhib: 105*; SKKanGAS inh: 16; Mdm2 MdmX PPI: 67*; Mdm2 MdmX conf: 55*; FLuc counter: 72*

How did CCOC(=O)[C@H]1[C@H]2COc3ccc(Cl)cc3[C@@H]2N2C(=O)c3ccc(Cl)cc3NC(=O)[C@@]12C do in these assays?
Beta apoptosis: 3; CSC inhib: 36; Mdm2 MdmX PPI: 53*; Mdm2 MdmX conf: 25
